# From publication PMC10582055 (Saudi Pharmaceutical Journal : SPJ, 2023)
# Experiments:
# Format in all cases: in vivo, Wistar rats
# CYP3A2 = assay: Hepatic and intestinal CYP3A2 protein expression
# Summary of the method: (§1)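 Wistar rats (n = 6/group), fasted overnight and dosed by intragastric gavage: saline for 7 days; saline for 6 days, then the drug at 25 mg/kg p.o. on day 7; the drug on day 7 given 2 h after test compound at 40 mg/kg; or test compound at 40 mg/kg for 7 days. Liver and intestine protein (BCA) was run on 10% SDS-PAGE and blotted to PVDF. Primary antibodies with β-actin overnight at 4 °C, secondary 2 h, chemiluminescence, densitometry. Mean ± SD, one-way ANOVA.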
# [1] = Pharmacokinetics of oral DAS in rats with or without SA pretreatment; settings: for k el: Kel; for MRT inf: MRT 0-inf_obs
# Pgp/MDR1 = assay: Hepatic and intestinal Pgp/MDR1 protein expression
# Summary of the method: as §1
# BCRP/ABCG2 = assay: Hepatic and intestinal BCRP/ABCG2 protein expression
# Summary of the method: as §1
# [2] = Wistar, rat, plasma, po, 25 mg/kg, rats, DAS 25 mg/kg p.o. after SA 40 mg/kg p.o. pretreatment for seven days, Mean ± SD
# [3] = Wistar, rat, plasma, po, 25 mg/kg, rats, DAS 25 mg/kg p.o. single dose, alone, Mean ± SD
# [4] = decrease, SA 40 mg/kg + DAS 25 mg/kg vs DAS alone, rats
# [5] = increase, SA 40 mg/kg + DAS 25 mg/kg vs DAS alone, rats
# [6] = rats, DAS 25 mg/kg p.o. after SA 40 mg/kg p.o. pretreatment for seven days, Mean ± SD
# [7] = rats, DAS 25 mg/kg p.o. single dose, alone, Mean ± SD
# [8] = intestine, SA 40 mg/kg alone vs normal rats
# [9] = liver, SA 40 mg/kg alone vs normal rats
# [10] = intestine, SA-pretreated rats + DAS vs DAS alone
# [11] = liver, SA-pretreated rats + DAS vs DAS alone
structure (smiles),measurement,setting,value
"Cc1nc(Nc2ncc(C(=O)Nc3c(C)cccc3Cl)s2)cc(N2CCN(CCO)CC2)n1 [DAS, Dasatinib]",increase of intestinal CYP3A2 protein expression,"CYP3A2; intestine, DAS administered rats (25 mg/kg p.o.) vs normal rats",92.97%
same,increase of hepatic CYP3A2 protein expression,"CYP3A2; liver, DAS administered rats (25 mg/kg p.o.) vs normal rats",92.03%
same,half-life,"[1]; Wistar, rat, plasma, po, 25 mg/kg",5.59 ± 0.2 h
same,AUC(0-t),[1]; [2],2210 ± 96.3 ng·h/mL
same,AUC(0-t),[1]; [3],1720 ± 70.6 ng·h/mL
same,Cmax,[1]; [2],419 ± 18.8 ng/mL
same,Cmax,[1]; [3],259 ± 9.71 ng/mL
same,k el,[1]; [2],3.33e-05 s⁻¹
same,k el,[1]; [3],4.44e-05 s⁻¹
same,MRT inf,[1]; [2],8.2 ± 0.25 h
same,MRT inf,[1]; [3],7.31 ± 0.17 h
same,% Change in Cl,[1]; [4],26.97%
same,% Change in Kel,[1]; [4],22.33%
same,% Change in Vd,[1]; [4],5.96%
same,% Change in AUC 0-t,[1]; [5],28.98%
same,% Change in AUMC 0-∞,[1]; [5],53.63%
same,% Change in Cmax,[1]; [5],62.02%
same,% Change in MRT 0-inf_obs,[1]; [5],12.08%
same,% Change in T1/2,[1]; [5],28.82%
same,% Change in Tmax,[1]; [5],100%
same,AUMC 0-∞,[1]; [6],23569.00 ± 1418.58 ng/mL*h^2
same,Cl,[1]; [6],0.009 ± 0.00 (mg/kg)/(ng/mL)/h
same,Tmax,[1]; [6],2.00 ± 0.00 h
same,Vd,[1]; [6],0.070 ± 0.004 (mg/kg)/(ng/mL)
same,AUMC 0-∞,[1]; [7],15341.83 ± 607.98 ng/mL*h^2
same,Cl,[1]; [7],0.012 ± 0.001 (mg/kg)/(ng/mL)/h
same,T1/2,[1]; [7],4.34 ± 0.11 h
same,Vd,[1]; [7],0.075 ± 0.003 (mg/kg)/(ng/mL)
same,induction of intestinal Pgp/MDR1 protein expression,"Pgp/MDR1; intestine, DAS administration vs normal rats",76.42%
same,induction of hepatic Pgp/MDR1 protein expression,"Pgp/MDR1; liver, DAS administration vs normal rats",72.30%
same,induction of intestinal BCPR/ABCG2 protein expression,"BCRP/ABCG2; intestine, DAS per-oral administration vs normal rats",73.55%
same,induction of hepatic BCPR/ABCG2 protein expression,"BCRP/ABCG2; liver, DAS per-oral administration vs normal rats",75.09%
"COc1cc(/C=C/C(=O)O)cc(OC)c1O [SA, Sinapic acid]",inhibition of intestinal CYP3A2 protein expression,CYP3A2; [8],89.47%
same,inhibition of hepatic CYP3A2 protein expression,CYP3A2; [9],88.91%
same,inhibition of hepatic CYP3A2 protein expression,"CYP3A2; liver, SA 40 mg/kg pretreatment for seven days + DAS vs DAS administered rats",57.11%
same,inhibition of intestinal Pgp/MDR1 protein expression,Pgp/MDR1; [8],76.93%
same,inhibition of intestinal Pgp/MDR1 protein expression,Pgp/MDR1; [10],47.43%
same,inhibition of hepatic Pgp/MDR1 protein expression,Pgp/MDR1; [9],84.93%
same,inhibition of hepatic Pgp/MDR1 protein expression,Pgp/MDR1; [11],44.06%
same,inhibition of intestinal BCPR/ABCG2 protein,BCRP/ABCG2; [10],50.48%
same,inhibition of hepatic BCPR/ABCG2 protein,BCRP/ABCG2; [11],51.44%
